Sampled rows, rich in hits. Any-hit rate of the full collection: about 1.9%.
GRK2 aptamer HTS: inhibitors of human GRK2 displacing RNA aptamer; bead flow cytometry, FAM-aptamer displacement from GRK2; inhibition of aptamer binding, % at 10 µM; P25098; 330,000 tested, 0.59% active;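 active means inhibition of aptamer binding above 40%, roughly 3 SD of noise, on plates passing a quality check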;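 further: median bead fluorescence of bound FAM aptamer so fluorescent compounds give negative values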
Target sequence (P25098 whole entry, looked up): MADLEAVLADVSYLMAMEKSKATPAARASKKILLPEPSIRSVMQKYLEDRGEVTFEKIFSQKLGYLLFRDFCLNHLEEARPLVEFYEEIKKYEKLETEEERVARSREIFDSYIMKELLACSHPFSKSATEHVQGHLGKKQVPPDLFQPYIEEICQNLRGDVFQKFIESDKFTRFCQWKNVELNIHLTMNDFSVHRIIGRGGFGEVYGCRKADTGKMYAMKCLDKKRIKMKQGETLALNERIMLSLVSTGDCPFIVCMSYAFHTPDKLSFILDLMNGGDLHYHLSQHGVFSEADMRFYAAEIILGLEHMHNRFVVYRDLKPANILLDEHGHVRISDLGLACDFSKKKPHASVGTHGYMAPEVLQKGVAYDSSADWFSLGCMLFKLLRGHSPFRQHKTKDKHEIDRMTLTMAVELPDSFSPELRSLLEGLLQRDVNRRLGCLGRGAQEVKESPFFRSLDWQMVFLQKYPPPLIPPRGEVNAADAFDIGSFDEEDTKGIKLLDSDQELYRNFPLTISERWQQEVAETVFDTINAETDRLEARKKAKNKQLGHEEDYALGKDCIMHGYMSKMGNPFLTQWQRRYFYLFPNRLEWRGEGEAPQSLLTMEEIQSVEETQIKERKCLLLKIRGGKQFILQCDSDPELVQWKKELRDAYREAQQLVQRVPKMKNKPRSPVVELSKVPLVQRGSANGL
SR-BI DiI inh: blocks mouse SR-BI lipid uptake from DiI-HDL; Q61009; ldlA[mSR-BI] CHO cells, DiI-HDL uptake fluorescence, 3 h; inhibition, % at 12.5 µM; 320,000 tested, 0.96% active;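 active means mean replicate inhibition of at least 70% and a set share of replicates each scoring 70 or more; inconclusive means meets just one of the two criteria; inactive means fails both criteria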;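 further: 0% = median of neutral control wells and 100% = median of positive control wells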
SR-BI DiI-HDL act: enhances SR-BI lipid uptake from DiI-HDL; CHO ldlA[mSR-BI] cells, DiI-HDL uptake fluorescence, 3 h; 100 = double the neutral-control signal; activation, % at 12.5 µM; 320,000 tested, 0.096% active; AID 504775;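 active means mean replicate activation of at least 60% and every replicate at or above 60%; inconclusive means mean or all-replicate condition met, but not both; inactive means mean below 60% and not all replicates reaching 60%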;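 further: 0% = median plate neutral-control signal and 100% = twice that signal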
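Material: SR-BI-overexpressing, LDLR-lacking CHO cells | Dosing: Single compound concentration, delivered by pin transfer | Probe or stimulus: Labelled HDL, 10 µg/mL | Signal: Bottom-read cell fluorescence after medium removal, ex 550/em 595 nm | Schedule: 3 h, 37 °C | Evaluation: HDL uptake via cellular fluorescence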
Rin1 Abl inh: inhibitors of human Rin1-Abl protein interaction. AID 588664. P00519+Q13671. TR-FRET Rin1/Abl binding, biochemical. inhibition, % at 7.35 µM. 360,000 tested, 0.4% active; in the data active means inhibition above about 5%, passing the limit was not always enough
GRK2 CP1: human GRK2 inhibition confirmation, cherry pick 1; shares compounds with GRK2 aptamer HTS; bead-bound GRK2, FAM-aptamer displacement, flow cytometry; aptamer displacement, % at 10 µM; 2,000 tested, 4% active; AID 504451;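 active means aptamer displacement above 40%, near three times the noise of non-fluorescent compounds, on plates passing quality checks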;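 further: negative values mostly reflect intrinsic compound fluorescence rather than true enhancement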
Aptamer quench 1: quenches fluorescent RNA aptamer, GRK2 hit artifact; fluorescence change (kMESF span), kMESF (concentration not given with the values); 110 tested, under 10 active; Fluorescent RNA aptamer beads, quenching, flow cytometry; active compounds read high; shares compounds with GRK2 aptamer HTS;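 active means compounds whose bead fluorescence drops by more than 37 kMESF across the dose range, marking them as dye quenchers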
Aptamer quench SP: counter-screen for GRK2 aptamer inhibitors: fluorescent aptamer quenchers; shares compounds with GRK2 aptamer HTS; Carboxyfluorescein RNA aptamer on beads, flow cytometry quenching; active compounds read low; fluorescence response (% of DMSO), % at 10 µM; 2,000 tested, under 10 active; AID 504580;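 active means compounds that quench the bead-bound fluorescent RNA probe, cutting fluorescence to under half of the solvent control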;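 further: counterscreen run without GRK2 so only probe quenching by compound is measured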
DiI quencher: quenches DiI-HDL fluorescence, an SR-BI assay artifact; shares compounds with SR-BI DiI inh; cell-free DiI-HDL fluorescence quenching, 30 min; AC50, µM (series often up to 35 µM), without a hit: top-dose activity change, negative = quenching; 470 tested, 20% active;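 active means quenching, a falling signal, with AC50 below a set limit tied to the top valid dose, actives reach about 32 µM in these data; inconclusive means no clear call, values can overlap the other calls; inactive means rising signal, and the rest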
Rin1-Abl confirm: confirmation of inhibitors of human Rin1-Abl interaction | 1,300 tested, 49% active | shares compounds with Rin1 Abl inh | TR-FRET Rin1-Abl binding, purified proteins | inhibition, % at 7.35 µM
GFP quencher: quenches GFP fluorescence, counter-screen for Rin1-Abl inhibitors; 1,300 tested, 8.5% active; inhibition, % at 6.75 µM; AID 602125; shares compounds with Rin1 Abl inh; inhibitors/quenchers counterscreen;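 further: ABL1-eGFP fusion protein alone without its partner RIN1-SBP; 0% = protein with vehicle and 100% = wells lacking protein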
GFP quench DR: counter-screen for Rin1-Abl inhibitors: GFP quenchers, dose response | GFP fluorescence interference/quenching counterscreen | IC50, µM | AID 602182 | shares compounds with Rin1 Abl inh | 230 tested, under 10 active; call rule not given here;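 further: ABL1-eGFP fusion protein alone without its RIN1 binding partner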
Numbers without * were called inactive; ? = inconclusive; / = no result shown; ! = not confirmed by another sample. Unless noted, no stated cut-off is given here; in the data, active means inhibition above about 6.5%; inactive means the rest.

SMILES	GRK2 aptamer HTS	SR-BI DiI inh	SR-BI DiI-HDL act	Rin1 Abl inh	Rin1-Abl confirm	GFP quencher	others
Oc1ccccc1/C=N/NP(=S)(c1ccccc1)c1ccccc1	0	3	-3	1	/	/
O=c1cccc2n1CC1CC2CN(S(=O)(=O)c2cc(Cl)ccc2Cl)C1 (configuration not stated)	7	-16	16	-3	/	/	DiI quencher=-3%
CCCCCc1cc(O)c2c3c(c(=O)oc2c1)CN(C)CC3	0	32	-32	8.0*	-4	-1
COc1cc2c(ccc3cc(OC)c(OC)c(O)c32)cc1O	6	38	-38	21*	17*	6	GFP quench DR=>68
C[C@]12CCC3C(CCC4=C/C(=N/OCC(=O)NC(CCC(N)=O)C(=O)O)CC[C@@]43C)C1CCC2O (some centres not stated)	0	/	/	3	/	/	GRK2 CP1=3;Aptamer quench SP=99
Fc1ccc(CNCCc2ccccc2F)cc1	1	7	-7	1	/	/
O=c1[nH]c(Cl)ccc1CN1CCOCC1	2	-26	26	2	/	/
COc1ccc(CC2NCC(O)C2OC(C)=O)cc1 (configuration not stated)	/	-23	23	-1	/	/
COc1ccc(-n2c(/C=C/c3ccc(O)cc3)nc3ccccc3c2=O)cc1	1	34	-34	-3	/	/
O=C(O)CCCCC1SCC2NC(=O)NC21 (configuration not stated)	0	-19	19	86*	92*	0	GFP quench DR=>68
COc1cc(C(O)CN)ccc1O (configuration not stated)	2	-8	8	3	/	/
COc1ccc(C(=O)C2CCCN(Cc3cnc(C)s3)C2)c(OC)c1 (configuration not stated)	0	-2	2	9.9*	-1	0
CN1CCN(c2ccc(C(N)=O)cc2N)CC1	43*	9	-9	0	/	/	GRK2 CP1=-2;Aptamer quench SP=102
CCn1nc(/C=C/c2ccccc2)nc2c(=O)n(C)c(=O)nc1-2	/	9	-9	26*	40*	2	GFP quench DR=>68
CCOC(=O)c1ccc(NC(=O)NC2CC3CCC(C2)N3)cc1 (configuration not stated)	0	54	-54	18*	26*	0	GFP quench DR=>68
O=C(O)c1cccc2c1NC(C(=O)O)C1CC(Sc3ccccc3[N+](=O)[O-])C(Cl)C21 (configuration not stated)	60*	5	-5	11*	5	20*	GRK2 CP1=41*;Aptamer quench 1=8.5;Aptamer quench SP=104
CCCCc1cc(=O)oc2cc(OCC(=O)N3C[C@H]4C[C@@H](C3)c3cccc(=O)n3C4)c(Cl)cc12	0	-9	9	-5	/	/
Oc1ccc2c3c1O[C@H]1[C@@H](O)CC[C@@]4(O)[C@@H](C2)N(CC2CCC2)CC[C@]314	5	5	-5	11*!	-2	-2
CC(C)[C@H]1C(=O)O[C@@H]2CCN3CC=C(COC(=O)[C@](C)(O)[C@]1(C)O)[C@H]23	0	-21	21	3	/	/
O=[N+]([O-])c1ccc(NCCCN2CCOCC2)nc1	1	-13	13	-1	/	/
O=C(O)C(O)(c1ccc(Cl)cc1)C1(O)CCCC1 (configuration not stated)	/	/	/	4	/	/
OCC1CO1 (configuration not stated)	3	-4	4	2	/	/
O=c1[nH]c(=O)n(Cc2ccccc2Cl)c(O)c1/C=C1/C=CC=N1	3	-11	11	-3	/	/
COCCCn1c(N)c(C(=O)NCCC(C)C)c2nc3ccccc3nc21	0	-7	7	22*	2	-1
CCOCCCn1c(N)c(C(=O)Nc2sc3c(c2C(=O)OC)CCCC3)c2nc3ccccc3nc21	0	13	-13	22*	0	-1
SMILES	GRK2 aptamer HTS	SR-BI DiI inh	SR-BI DiI-HDL act	Rin1 Abl inh	Rin1-Abl confirm	GFP quencher	others
O=C(NC1CCCCC1)N1Cc2cc(-c3ccccc3)ccc2-n2nncc2C1	/	/	/	3	/	/
O=C(O)c1cc[c]([Hg][Cl])cc1	0	28	-28	-1	/	/
O=C1NC2NC(=O)N([N+](=O)[O-])C2N1 (configuration not stated)	0	/	/	8.7*	8.6*	0
C[C@]12CCC3C(CCC4=C/C(=N/OCC(=O)NC(CCC(=O)O)C(=O)O)CC[C@@]43C)C1CCC2O (some centres not stated)	0	-14	14	0	/	/
Oc1ccc(/C=N/NP(=S)(c2ccccc2)c2ccccc2)c(O)c1O	4	2	-2	16*	9.0*	5
Fc1ccccc1CCNCc1ccccc1	2	-25	25	8.8*	1	-1
CNC1(c2ccc(F)cc2)CCCCC1	/	?	-72	2	/	/	DiI quencher=-3%
COc1ccc(OC)c(-n2c(O)c(C=NCCN3CCNCC3)c(=O)[nH]c2=S)c1	0	8	-8	3	/	/
CC(C)c1ccc(NC(=O)CSc2nnc(OC(=O)N(C)C)n2C2CC2)cc1	0	-9	9	0	/	/
Cc1nc2nc(C)n(CCN3CCOCC3)c(=O)c2c(-c2cccc([N+](=O)[O-])c2)c1C(=O)CCCCCCCCCCN1CCC(c2ccccc2)(c2ccccc2)CC1	/	24	-24	61*	69*	1	GFP quench DR=>68
N#Cc1ccc(Nc2nc(-c3ccc(O)cc3O)cs2)cc1C(F)(F)F	3	103*	-103	-3	/	/	DiI quencher=4.3µM*
CC[C@@H](O)C[C@H]1CCC[C@@]2(C[C@@H]3OC(=O)/C=C/[C@@](C)(O)[C@@H](O)[C@H](C)[C@@H](O)[C@H](OC4CCC(N(C)C)C(C)O4)[C@@H](O)[C@](C)(O)CCCCC/C=C/[C@@H]4CC(C)(C)O[C@@]4(O)C[C@H](O2)[C@H]3C)O1 (some centres not stated)	/	-16	16	6	/	/
OC1(c2ccc(F)cc2)CCNC1 (configuration not stated)	0	-34	34	1	/	/

High-throughput results deposited in PubChem by several laboratories.
